Compounds with a hit are over-represented: about 3.7% of the library has one in this group of screens.
proCasp3 act = activators of human procaspase-3 D3A mutant, primary screen, biochemical, absorbance, PC-3 D3A mutant, single concentration; Caspase-3 (Homo sapiens), P42574; 330,000 compounds, 0.11% hits; AID 463141, 2010; activation, % at 8.5 µM; recombinant procaspase-3 D3A, Ac-DEVD-pNA absorbance 405 nm;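 active = activation above the mean of all tested compounds plus 3 SD, cut at about 21% in these data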;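 note: 0% = DMSO alone and 100% = DMSO wells spiked with extra 5 µM PC-3 D3A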
Target sequence (P42574 whole entry D9A/D28A/D175A): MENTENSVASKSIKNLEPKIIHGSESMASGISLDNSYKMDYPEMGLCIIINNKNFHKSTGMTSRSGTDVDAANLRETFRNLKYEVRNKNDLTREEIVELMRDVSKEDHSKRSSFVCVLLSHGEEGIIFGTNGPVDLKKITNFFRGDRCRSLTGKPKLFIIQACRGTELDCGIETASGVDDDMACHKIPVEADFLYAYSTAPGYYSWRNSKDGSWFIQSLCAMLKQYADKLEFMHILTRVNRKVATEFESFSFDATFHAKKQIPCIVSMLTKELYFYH
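Assay system – Procaspase-3 D3A mutant · Benchmarks – DMSO low control, extra-enzyme high control · Technique – 405 nm absorbance of p-nitroaniline, reads at 0 and 120 min · Doses – 8.5 µM nominal · Measure – % activation between DMSO and enzyme-spiked controls · Also added – Ac-DEVD-pNA chromogenic peptide substrate · Schedule – 1 h compound preincubation, 2 h substrate hydrolysis at 25 °C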
GRIN3A LBD mod = binders of NR3A ligand-binding domain, primary screen, biophysical, differential scanning fluorimetry, uHTS; NR3A LBD differential scanning fluorimetry, Tm shift; 0% = protein alone, 100% = glycine-bound protein; 340,000 compounds, 2.5% hits; Tm shift relative to glycine control, % at 25 µM; AID 1259313, 2017;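 active = melting temperature shift of at least 10% of the positive control shift, at one fixed dose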
proCasp7 act = procaspase-7 activators, primary screen, counter-screen for procaspase-3 activator project, biochemical, absorbance, HTS, human | Caspase-7 (Homo sapiens), P55210 | recombinant procaspase-7, Ac-DEVD-pNA absorbance 405 nm; D23A/D198A/D206A triple mutant, cannot self-cleave; scale: DMSO 0, 5 µM enzyme 100 | 330,000 compounds, 0.093% hits | AID 463210, 2010 | activation, % at 8.5 µM;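 active = percent activation above the screen-wide mean plus 3 SD, cut at about 25% in these data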
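buffer or medium = Zinc-free HEPES/NaCl buffer, pH 7.4 | material = Procaspase-7 triple mutant (PC-7 D3A) | input = 2 µM procaspase-7 mutant as dispensed | signal = Epi-absorbance of released pNA at 405 nm, two timepoints | timing = 1 h preincubation, 2 h reaction | replicates = singlicate compound testing | evaluation = % activation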
aDG glyco act = activators of alpha-DG glycosylation, primary screen, uHTS, Pro5-aDG cells, AlphaScreen | activation, % at 10 µM | alpha-DG glycosylation AlphaScreen (IIH6); 0% Pro5, 100% B10-LARGE cell signal | 360,000 compounds, 0.22% hits;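 active = activation of at least 8% versus controls, or a plate z-score of at least 8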;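 note: Pro5 are CHO cells carrying HIG-tagged alpha-DG that lacks glycosylation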
MPTP block = mitochondrial permeability transition pore inhibitors, primary screen, biochemical, isolated mouse mitochondria, absorbance; 360,000 compounds, 1.4% hits; inhibition, % at 10 µM; Ca2+ swelling absorbance, 30 min;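 active = inhibition of 50% or more, scaled per plate between neutral and stimulator controls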;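 note: 0% = DMSO wells given calcium and 100% = 1 mM EGTA wells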
Rh123 counter = fluorescence retest of MPTP screen hits in isolated mitochondria, single concentration; shares compounds with MPTP block; membrane potential, Rhodamine 123 fluorescence; inhibition, % at 10 µM; 5,000 compounds, 78% hits; AID 624504, 2012; in the data active = inhibition above about 22%;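 note: 0% = DMSO vehicle and 100% = positive control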
The depositor's hits bear a star; x = no result shown.

SMILES	proCasp3 act	GRIN3A LBD mod	proCasp7 act	aDG glyco act	MPTP block	Rh123 counter
O=C1NC(=S)SC1=Cc1ccccc1Br	x	-2	x	0	94*	74*
CC1(C)SC(=S)N(NC(=O)Nc2ccccc2)C1N(O)C(=O)Nc1ccccc1 (configuration not stated)	-1	6	-12	0	58*	70*
Cc1ccc2nc(-c3ccc(SCC(=O)Nc4nc(C)cs4)nc3)[nH]c2c1	4	10	-1	0	4	x
Cc1ccc2c(c1)nnn2C1CCN(S(=O)(=O)c2ccc(C(=O)N3C(C)CCCC3C)cc2)CC1 (configuration not stated)	8	-6	5	4	98*	87*
O=C(c1ccccc1Oc1ccc(C(F)(F)F)cc1[N+](=O)[O-])N1CCOCC1	2	2	6	0	2	x
CC[n+]1c(/C=C/c2ccc(N(C)C)cc2)ccc2ccccc21	-6	-1	-31	1	141*	55*
CC(=O)Nc1cc(-c2ccc(N)cc2)cn2c(-c3cccc(C(F)(F)F)c3)cnc12	x	x	x	0	0	x
CCOc1ccc(S(=O)(=O)Nc2cnc3ccccc3c2)cc1	8	-2	6	2	87*	90*
Cc1cc(C(=O)NC2CCCc3c2cnn3-c2ccc(C(C)(C)C)cc2)nn1C (configuration not stated)	9	1	3	4	89*	105*
O=C1ON=C(c2ccccc2)/C1=C/c1ccc(OS(=O)(=O)c2ccccc2)cc1	-2	-4	0	0	-6	x
Fc1ccccc1CN1CCCN(C(=S)Nc2cccc(Cl)c2)C1	-4	0	-8	0	92*	76*
O=S(=O)(NC1CC(NS(=O)(=O)OCC(Cl)(Cl)Cl)C2CCCCC12)OCC(Cl)(Cl)Cl (configuration not stated)	1	9	10	0	70*	102*
CCc1ccc(NC(=O)c2ccc(F)c(S(=O)(=O)N(CC)c3ccccc3)c2)cc1	3	2	6	2	62*	76*
CCCCn1c(O)c2n(c1=O)Cc1ccccc1N=C2c1ccc(C)cc1	x	x	x	0	-1	x
COC(=O)c1ccc(NCc2cc(O)ccc2O)cc1O	x	1	x	0	-1	x
O=C(NNc1c2ccccc2nc2ccccc12)c1ccc(O)cc1O	-15	9	-16	0	-1	x
COc1cccc(NC(=O)c2ccc(OC(F)(F)F)cc2)c1	8	2	18	0	0	x
Cc1ccc(Cl)cc1NC(=S)NCCCSC1CCCCC1	0	1	6	1	99*	91*
O=[N+]([O-])c1cccc(NC(=S)NCCc2ccccc2)c1	0	33*	-6	2	95*	96*
CSc1ncccc1C(=O)N1CCC(C)(C(=O)O)C1 (configuration not stated)	x	x	x	0	0	x
Cc1onc(-c2ccccc2)c1C(=O)N1CCC(C)(C(=O)O)C1 (configuration not stated)	x	x	x	0	0	x
CC(NC(=O)COC(=O)c1cc(NS(=O)(=O)c2ccc(Cl)c([N+](=O)[O-])c2)ccc1O)C1CC2CCC1C2 (configuration not stated)	7	13*	2	0	61*	66*
CCN(CC)S(=O)(=O)c1ccc(N2CCOCC2)c(NC(=O)c2[nH]c(C)c(C(C)=O)c2C)c1	-3	0	7	-1	-1	x
CC(=O)c1ccc(NC(=S)Nc2cccc3ccccc23)cc1	-13	-2	-20	1	0	x
COC(=O)[C@]12CCCCC=C1N(Cc1ccc(Cl)cc1Cl)C(=O)[C@H](CC(=O)N1CCN(C(=O)c3ccco3)CC1)C2	x	x	x	0	-1	x
Cc1nn(-c2ccccc2)c(Cl)c1/C=N/NC(=O)c1ccccc1NS(=O)(=O)c1cccs1	-5	16*	2	0	88*	66*
O=C(NCCCNC(=O)c1ccccn1)c1ccc(Cl)cc1	4	-2	-2	0	0	x
Cc1csc2c(N3CCN(C(=S)Nc4ccc(C(F)(F)F)cc4)CC3)ncnc12	3	8	-11	0	97*	92*

Assay outcomes as filed in PubChem BioAssay.
